Measurements: the M2OR odorant receptor database

How the values were obtained:
Conditions in all cases: stereoisomer not certain
OR2B3 (Homo sapiens) = biological target: T1, OR2B3 (Homo sapiens) (UniProt O76000)
T1 sequence (whole entry): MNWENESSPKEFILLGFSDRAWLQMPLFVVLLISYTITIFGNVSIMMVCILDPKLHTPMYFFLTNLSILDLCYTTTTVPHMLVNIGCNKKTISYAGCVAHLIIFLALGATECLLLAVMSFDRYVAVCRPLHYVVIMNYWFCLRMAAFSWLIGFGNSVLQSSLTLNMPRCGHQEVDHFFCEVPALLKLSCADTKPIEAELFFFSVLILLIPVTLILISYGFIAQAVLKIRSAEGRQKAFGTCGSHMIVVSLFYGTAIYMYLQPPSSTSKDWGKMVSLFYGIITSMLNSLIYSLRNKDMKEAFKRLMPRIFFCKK
In short: (§1)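 Assay methods differ from source to source, frequently being transient luciferase assays in mammalian cell lines. For each receptor–molecule pair, the label responsive (active) applies when the original authors judged the measured signal statistically different from baseline, and non-responsive (inactive) applies otherwise.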

OR2C1 (Homo sapiens) = biological target: T2, OR2C1 (Homo sapiens) (UniProt O95371)
T2 sequence (whole entry): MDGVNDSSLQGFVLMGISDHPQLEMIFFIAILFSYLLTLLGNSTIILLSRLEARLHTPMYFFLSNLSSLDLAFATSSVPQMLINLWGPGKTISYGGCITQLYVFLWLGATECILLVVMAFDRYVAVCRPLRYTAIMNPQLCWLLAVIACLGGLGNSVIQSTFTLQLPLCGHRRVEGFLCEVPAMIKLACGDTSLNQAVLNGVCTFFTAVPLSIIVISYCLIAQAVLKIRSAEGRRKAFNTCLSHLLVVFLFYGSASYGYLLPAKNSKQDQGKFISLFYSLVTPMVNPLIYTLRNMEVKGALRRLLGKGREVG
In short: as §1

OR2B11 (Homo sapiens) = biological target: T3, OR2B11 (Homo sapiens) (UniProt Q5JQS5)
T3 sequence (whole entry): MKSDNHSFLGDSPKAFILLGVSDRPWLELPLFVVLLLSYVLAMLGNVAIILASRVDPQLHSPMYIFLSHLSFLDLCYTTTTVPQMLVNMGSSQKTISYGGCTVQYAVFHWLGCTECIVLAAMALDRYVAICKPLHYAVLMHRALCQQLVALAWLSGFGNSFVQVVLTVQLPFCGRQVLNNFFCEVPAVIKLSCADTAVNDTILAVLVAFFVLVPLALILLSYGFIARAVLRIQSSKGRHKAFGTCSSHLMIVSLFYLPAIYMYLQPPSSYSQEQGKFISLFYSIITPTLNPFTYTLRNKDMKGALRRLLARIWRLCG
In short: as §1

OR2B2 (Homo sapiens) = OR2B2 (Homo sapiens) (UniProt Q9GZK3)
OR2B2 (Homo sapiens), sequence (Q9GZK3 whole entry): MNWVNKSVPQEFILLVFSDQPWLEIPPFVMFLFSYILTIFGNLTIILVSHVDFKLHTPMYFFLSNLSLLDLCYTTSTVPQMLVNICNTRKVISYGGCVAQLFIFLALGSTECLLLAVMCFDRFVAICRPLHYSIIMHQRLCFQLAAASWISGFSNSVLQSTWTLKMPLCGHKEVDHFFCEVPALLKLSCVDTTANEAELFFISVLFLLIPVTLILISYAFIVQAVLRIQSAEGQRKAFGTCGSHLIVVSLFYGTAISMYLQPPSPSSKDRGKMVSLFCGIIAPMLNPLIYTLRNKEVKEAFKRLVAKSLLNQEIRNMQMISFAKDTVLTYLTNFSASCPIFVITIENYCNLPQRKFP
In short: as §1

OR2B6 (Homo sapiens) = OR2B6 (Homo sapiens) (UniProt P58173)
OR2B6 (Homo sapiens), sequence (P58173 whole entry): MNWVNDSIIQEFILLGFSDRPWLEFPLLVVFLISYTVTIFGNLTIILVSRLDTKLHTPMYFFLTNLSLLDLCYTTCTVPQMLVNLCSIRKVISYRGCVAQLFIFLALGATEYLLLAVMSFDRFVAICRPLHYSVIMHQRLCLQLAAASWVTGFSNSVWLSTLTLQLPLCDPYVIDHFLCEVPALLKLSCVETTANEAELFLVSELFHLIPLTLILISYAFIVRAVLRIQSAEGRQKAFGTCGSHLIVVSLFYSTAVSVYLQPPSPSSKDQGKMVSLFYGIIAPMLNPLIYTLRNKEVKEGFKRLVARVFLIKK
In short: as §1

OR2BB [1] = tested on: OR2BB
In short: as §1
Target sequence in this assay (as listed by the source): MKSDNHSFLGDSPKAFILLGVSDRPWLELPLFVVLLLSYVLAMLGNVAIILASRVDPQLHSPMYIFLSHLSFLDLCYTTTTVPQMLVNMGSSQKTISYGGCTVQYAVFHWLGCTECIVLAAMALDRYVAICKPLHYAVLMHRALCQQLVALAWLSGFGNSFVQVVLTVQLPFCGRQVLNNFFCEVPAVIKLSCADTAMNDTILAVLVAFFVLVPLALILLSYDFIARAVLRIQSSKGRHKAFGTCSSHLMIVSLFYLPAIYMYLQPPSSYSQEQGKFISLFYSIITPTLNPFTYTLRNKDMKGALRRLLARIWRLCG

OR2BB [2] = tested on: OR2BB; remark: listed apart in the source
In short: as §1
Target sequence in this assay (as listed by the source): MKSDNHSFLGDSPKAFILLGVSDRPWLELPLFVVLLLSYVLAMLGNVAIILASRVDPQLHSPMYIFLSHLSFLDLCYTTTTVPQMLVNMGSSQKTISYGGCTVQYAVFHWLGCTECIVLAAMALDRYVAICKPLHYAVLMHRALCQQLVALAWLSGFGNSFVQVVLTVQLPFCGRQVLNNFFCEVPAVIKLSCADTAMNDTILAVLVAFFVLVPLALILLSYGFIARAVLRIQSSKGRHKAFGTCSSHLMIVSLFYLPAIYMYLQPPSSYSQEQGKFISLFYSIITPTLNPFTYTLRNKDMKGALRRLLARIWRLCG

OR2C1 [3] = tested on: OR2C1
In short: as §1
Target sequence in this assay (as listed by the source): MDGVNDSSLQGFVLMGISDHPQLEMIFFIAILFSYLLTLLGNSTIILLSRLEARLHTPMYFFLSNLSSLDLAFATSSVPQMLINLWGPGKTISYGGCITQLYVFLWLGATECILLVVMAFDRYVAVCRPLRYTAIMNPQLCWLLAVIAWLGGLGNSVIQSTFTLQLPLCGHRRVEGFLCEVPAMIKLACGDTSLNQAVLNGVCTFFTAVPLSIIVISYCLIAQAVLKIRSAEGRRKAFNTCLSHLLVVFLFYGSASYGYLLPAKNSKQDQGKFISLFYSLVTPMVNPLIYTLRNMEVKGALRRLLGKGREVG

OR2C3 [4] = tested on: OR2C3
In short: as §1

OR2C3 [5] = tested on: OR2C3; remark: listed apart in the source
In short: as §1
Target sequence in this assay (as listed by the source): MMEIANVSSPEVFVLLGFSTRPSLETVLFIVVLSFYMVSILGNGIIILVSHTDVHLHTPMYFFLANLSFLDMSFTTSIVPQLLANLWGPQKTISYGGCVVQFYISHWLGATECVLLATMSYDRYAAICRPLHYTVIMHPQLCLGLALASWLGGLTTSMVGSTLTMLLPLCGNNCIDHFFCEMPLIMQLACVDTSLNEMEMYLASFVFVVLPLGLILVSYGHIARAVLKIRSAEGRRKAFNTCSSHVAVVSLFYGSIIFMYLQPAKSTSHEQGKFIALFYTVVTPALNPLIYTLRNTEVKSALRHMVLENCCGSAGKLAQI

OR2D2 (Homo sapiens) = OR2D2 (Homo sapiens) (UniProt Q9H210)
OR2D2 (Homo sapiens), sequence (Q9H210 whole entry): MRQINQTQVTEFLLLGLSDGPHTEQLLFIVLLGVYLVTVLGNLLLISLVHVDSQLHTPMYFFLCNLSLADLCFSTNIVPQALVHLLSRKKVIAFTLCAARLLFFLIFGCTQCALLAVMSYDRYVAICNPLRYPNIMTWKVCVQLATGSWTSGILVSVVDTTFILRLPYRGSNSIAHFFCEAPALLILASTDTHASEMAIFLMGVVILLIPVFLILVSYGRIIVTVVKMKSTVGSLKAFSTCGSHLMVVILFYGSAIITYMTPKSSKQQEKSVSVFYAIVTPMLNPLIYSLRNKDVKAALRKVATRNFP
In short: as §1

OR2C3 (Homo sapiens) = OR2C3 (Homo sapiens) (UniProt Q8N628)
OR2C3 (Homo sapiens), sequence (Q8N628 whole entry): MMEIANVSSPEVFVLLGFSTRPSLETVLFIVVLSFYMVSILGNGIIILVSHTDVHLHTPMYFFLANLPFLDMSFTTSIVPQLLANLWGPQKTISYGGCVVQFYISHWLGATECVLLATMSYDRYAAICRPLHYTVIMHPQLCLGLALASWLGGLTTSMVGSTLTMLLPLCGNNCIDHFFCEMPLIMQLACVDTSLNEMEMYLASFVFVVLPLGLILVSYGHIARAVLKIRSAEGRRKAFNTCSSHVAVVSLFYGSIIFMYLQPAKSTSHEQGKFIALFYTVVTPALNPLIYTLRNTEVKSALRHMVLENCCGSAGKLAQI
In short: as §1

OR2BB [6] = tested on: OR2BB; remark: listed apart in the source
In short: as §1
Target sequence in this assay (as listed by the source): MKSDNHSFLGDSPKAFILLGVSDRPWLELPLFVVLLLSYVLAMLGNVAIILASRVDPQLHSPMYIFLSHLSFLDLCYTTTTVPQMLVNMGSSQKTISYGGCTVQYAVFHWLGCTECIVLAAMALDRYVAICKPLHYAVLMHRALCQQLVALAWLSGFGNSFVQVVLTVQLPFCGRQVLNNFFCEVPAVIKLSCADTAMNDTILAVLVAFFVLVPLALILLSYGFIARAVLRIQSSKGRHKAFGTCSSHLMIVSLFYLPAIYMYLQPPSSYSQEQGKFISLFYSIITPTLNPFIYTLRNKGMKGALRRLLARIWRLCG

OR2BB [7] = tested on: OR2BB; remark: listed apart in the source
In short: as §1
Target sequence in this assay (as listed by the source): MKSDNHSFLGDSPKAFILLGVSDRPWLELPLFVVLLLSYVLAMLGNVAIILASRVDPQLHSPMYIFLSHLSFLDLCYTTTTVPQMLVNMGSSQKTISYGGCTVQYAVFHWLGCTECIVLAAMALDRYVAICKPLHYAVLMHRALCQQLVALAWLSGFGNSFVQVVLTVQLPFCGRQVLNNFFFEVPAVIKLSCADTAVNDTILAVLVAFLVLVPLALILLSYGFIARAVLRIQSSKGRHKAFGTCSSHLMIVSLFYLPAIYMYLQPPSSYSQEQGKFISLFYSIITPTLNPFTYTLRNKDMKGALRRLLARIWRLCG

OR2BB [8] = tested on: OR2BB; remark: listed apart in the source
In short: as §1
Target sequence in this assay (as listed by the source): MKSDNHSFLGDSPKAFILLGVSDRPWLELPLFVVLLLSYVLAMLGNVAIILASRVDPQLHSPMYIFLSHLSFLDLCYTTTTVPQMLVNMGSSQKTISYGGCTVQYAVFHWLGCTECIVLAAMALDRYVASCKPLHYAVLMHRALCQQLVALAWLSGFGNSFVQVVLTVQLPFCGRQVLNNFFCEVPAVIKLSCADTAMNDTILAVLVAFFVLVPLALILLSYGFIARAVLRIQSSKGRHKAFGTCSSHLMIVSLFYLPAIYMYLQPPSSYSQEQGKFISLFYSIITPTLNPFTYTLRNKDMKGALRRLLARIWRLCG

OR2C1 [9] = tested on: OR2C1; remark: listed apart in the source
In short: as §1
Target sequence in this assay (as listed by the source): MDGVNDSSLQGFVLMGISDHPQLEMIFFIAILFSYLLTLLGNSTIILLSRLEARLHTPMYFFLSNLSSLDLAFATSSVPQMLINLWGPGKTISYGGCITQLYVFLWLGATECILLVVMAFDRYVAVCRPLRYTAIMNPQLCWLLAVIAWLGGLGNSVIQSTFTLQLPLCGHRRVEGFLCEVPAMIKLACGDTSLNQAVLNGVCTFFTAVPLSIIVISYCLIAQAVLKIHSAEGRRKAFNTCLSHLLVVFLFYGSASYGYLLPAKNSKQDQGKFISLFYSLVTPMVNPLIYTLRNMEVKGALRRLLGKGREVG

OR2C1 [10] = tested on: OR2C1; remark: listed apart in the source
In short: as §1
Target sequence in this assay (as listed by the source): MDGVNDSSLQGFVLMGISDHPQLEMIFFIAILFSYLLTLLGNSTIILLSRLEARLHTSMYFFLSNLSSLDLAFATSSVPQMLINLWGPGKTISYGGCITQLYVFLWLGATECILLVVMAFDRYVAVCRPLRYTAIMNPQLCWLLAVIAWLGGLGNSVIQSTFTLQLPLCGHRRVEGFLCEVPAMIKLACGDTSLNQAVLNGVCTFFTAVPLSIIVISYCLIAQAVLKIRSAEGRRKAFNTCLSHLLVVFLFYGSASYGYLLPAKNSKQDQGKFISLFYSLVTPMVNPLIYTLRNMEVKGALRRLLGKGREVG

OR2C1 [11] = tested on: OR2C1; remark: listed apart in the source
In short: as §1
Target sequence in this assay (as listed by the source): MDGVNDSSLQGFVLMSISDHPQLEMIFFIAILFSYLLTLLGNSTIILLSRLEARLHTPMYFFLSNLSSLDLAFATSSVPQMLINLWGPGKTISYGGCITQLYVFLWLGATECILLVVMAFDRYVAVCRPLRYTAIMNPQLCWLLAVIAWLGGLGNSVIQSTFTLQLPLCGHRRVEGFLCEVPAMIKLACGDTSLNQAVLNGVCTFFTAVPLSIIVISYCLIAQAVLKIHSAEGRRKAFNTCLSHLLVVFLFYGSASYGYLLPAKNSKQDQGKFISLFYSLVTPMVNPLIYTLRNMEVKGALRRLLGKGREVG

OR2C1 [12] = tested on: OR2C1; remark: listed apart in the source
In short: as §1

OR2C1 [13] = tested on: OR2C1; remark: listed apart in the source
In short: as §1
Target sequence in this assay (as listed by the source): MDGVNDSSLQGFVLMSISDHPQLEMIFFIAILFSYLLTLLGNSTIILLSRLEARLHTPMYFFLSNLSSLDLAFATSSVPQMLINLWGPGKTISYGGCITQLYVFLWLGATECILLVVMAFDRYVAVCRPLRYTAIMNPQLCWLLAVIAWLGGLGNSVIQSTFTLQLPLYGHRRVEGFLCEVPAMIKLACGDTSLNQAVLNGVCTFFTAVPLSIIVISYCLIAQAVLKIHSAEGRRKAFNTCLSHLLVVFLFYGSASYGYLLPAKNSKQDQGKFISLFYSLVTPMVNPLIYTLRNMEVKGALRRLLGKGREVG

**Q.** `O=Cc1ccccc1` was tested. Which “odorant receptor agonist call” value (OR2B3 (Homo sapiens)) did it give?
**A.** inactive

**Q.** `CCC1CCC(=O)O1` (stereo not given) was tested. Which “odorant receptor agonist call” value (OR2C1 (Homo sapiens)) did it give?
**A.** inactive

**Q.** With `O=c1cc(O)c2ccccc2o1` as the compound, how does the “odorant receptor agonist call” value (OR2C1 (Homo sapiens)) read?
**A.** inactive

**Q.** Which results are given for `C=CCOC(=O)Cc1ccccc1`?
**A.** odorant receptor agonist call (OR2B11 (Homo sapiens)): inactive; odorant receptor agonist call (OR2B2 (Homo sapiens)): inactive; odorant receptor agonist call (OR2B3 (Homo sapiens)): inactive; odorant receptor agonist call (OR2B6 (Homo sapiens)): inactive; odorant receptor agonist call (OR2BB [1]): inactive; odorant receptor agonist call (OR2BB [2]): inactive; odorant receptor agonist call (OR2C1 (Homo sapiens)): inactive; odorant receptor agonist call (OR2C1 [3]): inactive; odorant receptor agonist call (OR2C3 [4]): inactive; odorant receptor agonist call (OR2C3 [5]): inactive; odorant receptor agonist call (OR2D2 (Homo sapiens)): inactive

**Q.** What does the source list for `Cc1c([N+](=O)[O-])c(C)c([N+](=O)[O-])c(C(C)(C)C)c1[N+](=O)[O-]`?
**A.** odorant receptor agonist call (OR2B11 (Homo sapiens)): inactive; odorant receptor agonist call (OR2B2 (Homo sapiens)): inactive; odorant receptor agonist call (OR2B6 (Homo sapiens)): inactive; odorant receptor agonist call (OR2C1 (Homo sapiens)): inactive; odorant receptor agonist call (OR2C3 (Homo sapiens)): inactive; odorant receptor agonist call (OR2D2 (Homo sapiens)): inactive

**Q.** For `C=CCc1ccccc1`, which “odorant receptor agonist call” value (OR2C1 (Homo sapiens)) is on record?
**A.** inactive

**Q.** How did the “odorant receptor agonist call” value (OR2B11 (Homo sapiens)) turn out when `O=CC=Cc1ccccc1` was run?
**A.** active

**Q.** What about the “odorant receptor agonist call” value (OR2B3 (Homo sapiens)) of the same compound?
**A.** inactive

**Q.** And the “odorant receptor agonist call” value (OR2BB [1])?
**A.** inactive

**Q.** And the “odorant receptor agonist call” value (OR2BB [6])?
**A.** inactive

**Q.** What about the “odorant receptor agonist call” value (OR2BB [2]) of the same compound?
**A.** inactive

**Q.** What about the “odorant receptor agonist call” value (OR2BB [7]) of the same compound?
**A.** inactive

**Q.** What about the “odorant receptor agonist call” value (OR2BB [8]) of the same compound?
**A.** active

**Q.** What about the “odorant receptor agonist call” value (OR2C1 [9]) of the same compound?
**A.** inactive

**Q.** And the “odorant receptor agonist call” value (OR2C1 [3])?
**A.** inactive

**Q.** What about the “odorant receptor agonist call” value (OR2C1 [10]) of the same compound?
**A.** inactive

**Q.** And the “odorant receptor agonist call” value (OR2C1 [11])?
**A.** inactive

**Q.** What about the “odorant receptor agonist call” value (OR2C1 [12]) of the same compound?
**A.** active

**Q.** What about the “odorant receptor agonist call” value (OR2C1 [13]) of the same compound?
**A.** active

**Q.** How did the “odorant receptor agonist call” value (OR2B3 (Homo sapiens)) turn out when `C=CCc1ccc(OC)cc1` was run?
**A.** inactive
